In ChEMBL document CHEMBL4196006, “Aryl thiosemicarbazones for the treatment of trypanosomatidic infections” (Eur J Med Chem, 2018):
Calls of active or inactive are those of the source. No cut-off for these calls is given here.

Assays:
Trypanosoma brucei [1] = experiment: Antitrypanosomal activity against Trypanosoma brucei Lister 427 bloodstream form assessed as parasite growth inhibition at 50 uM after 72 hrs by SYBR Green assay relative to control; assay type: functional
Leishmania infantum = experiment: Antileishmanial activity against Leishmania infantum amastigote form assessed as parasite growth inhibition at 50 uM after 72 hrs by steady-Glo reagent based assay relative to control; assay type: functional; settings: for inhibition of growth at 50 µM: read-out: GI
Procedure, shortened: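 Intramacrophage L. infantum amastigotes in THP-1-derived macrophages, tested at 50 μM or in dose-response. Plates held 72 h at 37 °C, 5% CO2. Medium was replaced by PBS, macrophages lysed, and parasites read by Steady-Glo luminescence. High-content imaging gave host cell number, infection ratio (infected/total cells) and parasites per infected cell. Values are means of at least two independent experiments.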

Trypanosoma cruzi = experiment: Antitrypanosomal activity against Trypanosoma cruzi amastigote form infected in human U2OS cells assessed as parasite growth inhibition at 50 uM after 72 hrs relative to control; assay type: functional; settings: for inhibition of growth at 50 µM: read-out: GI
Procedure, shortened: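 U2OS monolayers grown for 24 h, then infected with tissue-derived trypomastigotes of T. cruzi Y strain. Compounds were added 24 h after infection at 50 μM (single-point) or in dose-response, with 72 h exposure. Plates were fixed, stained and analysed by high-content imaging; activity was normalized to infected and non-infected controls. Means of at least two experiments; benznidazole as reference.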

Trypanosoma brucei [2] = experiment: Antitrypanosomal activity against Trypanosoma brucei Lister 427 bloodstream form at 10 uM after 72 hrs by resazurin dye-based assay relative to control; assay type: functional
Trypanosoma brucei [3] = experiment: Potentiation of methotrexate-induced antitrypanosomal activity against Trypanosoma brucei Lister 427 bloodstream form at 10 uM after 72 hrs by resazurin dye-based assay relative to control; assay type: functional
CYP1A2 = molecular target: T1, CYP1A2 (Homo sapiens, UniProt P05177); experiment: Inhibition of human microsomal CYP1A2 expressed in baculovirus infected BTI-TN-5B1-4 cells at 10 uM incubated for 30 mins by luciferase assay relative to control; assay type: ADME
T1 sequence (P05177 whole entry): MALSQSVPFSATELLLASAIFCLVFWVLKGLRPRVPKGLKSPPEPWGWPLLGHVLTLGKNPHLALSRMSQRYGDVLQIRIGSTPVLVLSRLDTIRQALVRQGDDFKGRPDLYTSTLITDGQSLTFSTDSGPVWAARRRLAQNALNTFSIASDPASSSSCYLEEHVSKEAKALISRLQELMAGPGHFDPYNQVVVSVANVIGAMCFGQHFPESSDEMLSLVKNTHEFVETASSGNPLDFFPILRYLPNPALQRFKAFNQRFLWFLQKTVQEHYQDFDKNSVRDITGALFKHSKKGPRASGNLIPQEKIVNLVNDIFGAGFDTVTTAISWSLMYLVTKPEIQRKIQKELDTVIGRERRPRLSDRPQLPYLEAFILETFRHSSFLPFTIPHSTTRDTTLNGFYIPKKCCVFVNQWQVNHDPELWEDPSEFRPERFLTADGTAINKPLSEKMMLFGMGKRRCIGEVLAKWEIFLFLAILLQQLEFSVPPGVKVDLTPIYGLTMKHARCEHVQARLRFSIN
Procedure, shortened: (§1)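 CYP1A2, 2C9, 2C19, 2D6 and 3A4 in microsomes from baculovirus-infected insect cells, each with a P450-Glo luminogenic substrate. Inhibition read as loss of light; single-point at 10 μM, triplicate.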

Trypanosoma brucei [4] = experiment: Potentiation of methotrexate-induced antitrypanosomal activity against Trypanosoma brucei Lister 427 bloodstream form at 10 uM after 72 hrs by resazurin dye-based assay; assay type: functional
hERG (KCNH2) = hERG (KCNH2) (Homo sapiens, UniProt Q12809); experiment: Inhibition of human ERG at 10 uM incubated for 2 hrs by fluorescence polarisation assay relative to control
Chain of hERG (KCNH2) (Q12809 whole entry): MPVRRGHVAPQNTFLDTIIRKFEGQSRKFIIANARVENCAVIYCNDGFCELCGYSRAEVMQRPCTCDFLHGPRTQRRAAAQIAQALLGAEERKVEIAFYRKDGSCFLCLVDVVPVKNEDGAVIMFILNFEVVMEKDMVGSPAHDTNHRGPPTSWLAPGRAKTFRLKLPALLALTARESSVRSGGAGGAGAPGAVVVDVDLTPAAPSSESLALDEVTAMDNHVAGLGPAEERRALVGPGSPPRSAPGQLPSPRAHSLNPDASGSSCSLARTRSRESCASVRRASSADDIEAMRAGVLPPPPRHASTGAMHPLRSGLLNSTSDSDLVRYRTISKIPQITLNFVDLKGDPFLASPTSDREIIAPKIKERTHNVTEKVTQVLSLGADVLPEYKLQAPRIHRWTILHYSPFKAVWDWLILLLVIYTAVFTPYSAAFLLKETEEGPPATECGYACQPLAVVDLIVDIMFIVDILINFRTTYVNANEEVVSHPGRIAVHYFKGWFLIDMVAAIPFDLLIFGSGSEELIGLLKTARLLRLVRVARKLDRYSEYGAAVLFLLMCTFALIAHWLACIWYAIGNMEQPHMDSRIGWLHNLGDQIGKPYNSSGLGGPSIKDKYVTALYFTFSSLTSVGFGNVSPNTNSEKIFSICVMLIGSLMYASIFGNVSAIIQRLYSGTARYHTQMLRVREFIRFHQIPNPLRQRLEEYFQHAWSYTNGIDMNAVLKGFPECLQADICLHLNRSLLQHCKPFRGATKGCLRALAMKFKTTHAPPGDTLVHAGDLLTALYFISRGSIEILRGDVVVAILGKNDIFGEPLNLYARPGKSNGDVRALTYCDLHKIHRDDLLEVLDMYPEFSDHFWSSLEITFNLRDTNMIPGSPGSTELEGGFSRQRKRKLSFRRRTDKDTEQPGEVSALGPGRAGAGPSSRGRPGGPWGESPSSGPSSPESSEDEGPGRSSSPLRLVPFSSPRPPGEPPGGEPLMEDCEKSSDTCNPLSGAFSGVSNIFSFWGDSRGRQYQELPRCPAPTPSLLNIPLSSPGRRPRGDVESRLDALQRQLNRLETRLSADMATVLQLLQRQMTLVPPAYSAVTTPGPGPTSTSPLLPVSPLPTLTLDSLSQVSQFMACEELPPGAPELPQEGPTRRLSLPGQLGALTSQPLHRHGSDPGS

CYP2C9 = CYP2C9 (Homo sapiens, UniProt P11712); experiment: Inhibition of human microsomal CYP2C9 expressed in baculovirus infected BTI-TN-5B1-4 cells at 10 uM incubated for 30 mins by luciferase assay relative to control; assay type: ADME; procedure, shortened: as §1
Chain of CYP2C9 (P11712 whole entry): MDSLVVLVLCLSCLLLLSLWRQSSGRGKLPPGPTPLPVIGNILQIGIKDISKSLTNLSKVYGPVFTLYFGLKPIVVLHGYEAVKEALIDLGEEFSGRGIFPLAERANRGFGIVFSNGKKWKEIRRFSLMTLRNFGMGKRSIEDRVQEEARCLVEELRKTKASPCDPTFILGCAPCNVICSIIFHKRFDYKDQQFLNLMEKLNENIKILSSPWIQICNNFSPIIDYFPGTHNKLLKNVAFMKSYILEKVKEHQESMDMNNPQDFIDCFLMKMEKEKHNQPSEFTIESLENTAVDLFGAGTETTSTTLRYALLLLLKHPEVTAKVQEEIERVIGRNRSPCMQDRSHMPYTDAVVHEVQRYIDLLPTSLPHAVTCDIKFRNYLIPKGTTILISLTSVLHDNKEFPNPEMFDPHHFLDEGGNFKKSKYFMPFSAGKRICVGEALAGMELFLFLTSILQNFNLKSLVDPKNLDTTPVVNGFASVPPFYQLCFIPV

CYP2C19 = CYP2C19 (Homo sapiens, UniProt P33261); experiment: Inhibition of human microsomal CYP2C19 expressed in baculovirus infected BTI-TN-5B1-4 cells at 10 uM incubated for 30 mins by luciferase assay relative to control; assay type: ADME; procedure, shortened: as §1
Chain of CYP2C19 (P33261 whole entry): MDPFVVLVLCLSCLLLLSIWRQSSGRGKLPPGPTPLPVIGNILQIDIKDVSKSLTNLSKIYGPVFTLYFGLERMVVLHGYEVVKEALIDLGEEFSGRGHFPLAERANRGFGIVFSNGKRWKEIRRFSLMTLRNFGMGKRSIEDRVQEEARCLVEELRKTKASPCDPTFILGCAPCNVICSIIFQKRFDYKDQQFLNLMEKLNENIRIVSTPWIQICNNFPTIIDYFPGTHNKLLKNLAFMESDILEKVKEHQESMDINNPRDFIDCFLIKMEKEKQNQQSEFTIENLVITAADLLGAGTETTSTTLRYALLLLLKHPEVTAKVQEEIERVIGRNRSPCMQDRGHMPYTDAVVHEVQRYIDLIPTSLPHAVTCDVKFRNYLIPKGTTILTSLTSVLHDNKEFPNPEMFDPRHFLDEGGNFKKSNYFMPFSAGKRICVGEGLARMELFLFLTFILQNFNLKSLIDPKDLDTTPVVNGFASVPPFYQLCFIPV

CYP2D6 = CYP2D6 (Homo sapiens, UniProt P10635); experiment: Inhibition of human microsomal CYP2D6 expressed in baculovirus infected BTI-TN-5B1-4 cells at 10 uM incubated for 30 mins by luciferase assay relative to control; assay type: ADME; procedure, shortened: as §1
Chain of CYP2D6 (P10635 whole entry): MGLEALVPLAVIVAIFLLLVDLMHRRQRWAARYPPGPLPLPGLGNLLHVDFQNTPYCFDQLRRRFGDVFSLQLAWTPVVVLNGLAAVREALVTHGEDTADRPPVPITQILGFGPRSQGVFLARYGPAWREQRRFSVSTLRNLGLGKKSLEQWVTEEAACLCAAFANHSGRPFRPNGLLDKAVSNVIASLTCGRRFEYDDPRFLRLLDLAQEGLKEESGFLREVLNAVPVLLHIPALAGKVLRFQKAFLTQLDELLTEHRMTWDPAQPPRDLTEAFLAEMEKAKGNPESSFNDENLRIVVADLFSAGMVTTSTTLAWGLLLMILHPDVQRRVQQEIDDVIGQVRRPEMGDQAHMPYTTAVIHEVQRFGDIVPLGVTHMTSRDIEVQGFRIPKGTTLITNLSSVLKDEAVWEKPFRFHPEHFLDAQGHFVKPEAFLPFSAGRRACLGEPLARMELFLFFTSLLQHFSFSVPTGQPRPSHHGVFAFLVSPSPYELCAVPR

CYP3A4 = CYP3A4 (Homo sapiens, UniProt P08684); experiment: Inhibition of human microsomal CYP3A4 expressed in baculovirus infected BTI-TN-5B1-4 cells at 10 uM incubated for 30 mins by luciferase assay relative to control; assay type: ADME; procedure, shortened: as §1
Chain of CYP3A4 (P08684 whole entry): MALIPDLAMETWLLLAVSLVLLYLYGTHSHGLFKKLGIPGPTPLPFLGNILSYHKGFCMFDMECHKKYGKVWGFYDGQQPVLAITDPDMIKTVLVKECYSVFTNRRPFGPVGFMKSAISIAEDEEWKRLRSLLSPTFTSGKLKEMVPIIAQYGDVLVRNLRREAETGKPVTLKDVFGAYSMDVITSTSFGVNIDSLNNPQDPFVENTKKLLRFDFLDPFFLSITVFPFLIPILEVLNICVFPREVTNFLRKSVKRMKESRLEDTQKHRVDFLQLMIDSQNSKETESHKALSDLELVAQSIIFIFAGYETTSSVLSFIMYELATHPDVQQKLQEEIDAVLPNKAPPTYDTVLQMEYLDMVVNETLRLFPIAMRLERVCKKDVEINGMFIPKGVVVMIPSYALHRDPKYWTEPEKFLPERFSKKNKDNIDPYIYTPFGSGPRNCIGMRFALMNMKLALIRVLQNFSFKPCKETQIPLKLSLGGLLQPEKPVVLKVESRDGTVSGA

Aurora kinase B = Aurora kinase B (Homo sapiens, UniProt Q96GD4); experiment: Inhibition of recombinant full-length human aurora B kinase expressed in baculovirus system at 10 uM using MBP as substrate incubated for 45 mins by ADP-glo kinase assay; settings: probe MBP
Chain of Aurora kinase B (Q96GD4 whole entry): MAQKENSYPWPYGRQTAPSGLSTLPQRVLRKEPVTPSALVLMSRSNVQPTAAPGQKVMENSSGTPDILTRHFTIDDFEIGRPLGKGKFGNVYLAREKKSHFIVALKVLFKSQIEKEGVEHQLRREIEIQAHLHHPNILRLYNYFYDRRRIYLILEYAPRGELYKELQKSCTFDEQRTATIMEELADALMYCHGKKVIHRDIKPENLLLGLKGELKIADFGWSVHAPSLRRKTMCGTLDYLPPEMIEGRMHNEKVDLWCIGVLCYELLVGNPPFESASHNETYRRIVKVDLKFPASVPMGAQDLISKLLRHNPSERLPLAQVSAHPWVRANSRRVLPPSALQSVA
Procedure, shortened: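 Aurora B activity measured as ADP formation via coupled luciferase ADP-Glo luminescence; single-point at 10 μM, triplicate.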

[5] = Cytotoxicity against human 786-O cells assessed as inhibition of mitochondrial viability at 10 uM after 6 hrs by CMXRos staining based assay relative to control; assay type: cell-based, 786-0; settings: read-out: INH
Procedure, shortened: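 Mitochondrial toxicity monitored by MitoTracker Red CMXRos uptake and high-content imaging; compound at 10 μM, triplicate.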

[6] = Cytotoxicity against human THP1 cells assessed as viable cells at 100 uM after 72 hrs by MTT assay relative to control; assay type: cell-based, THP-1; settings: read-out: Activity
Procedure, shortened: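 THP-1-derived macrophages exposed to compounds for 72 h, tested at 100 μM or in dose-response; viability read by MTT colorimetric assay.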

[7] = Cytotoxicity against human U2OS cells assessed as viable cells at 50 uM after 72 hrs by MTT assay relative to control; assay type: cell-based; settings: read-out: Activity
[8] = molecular target: T2, Pteridine reductase, putative (Trypanosoma brucei) (UniProt Q581W1); experiment: Inhibition of Trypanosoma brucei PTR1 at 50 uM using H2B as substrate in presence of NADPH by photometric analysis relative to control
T2 sequence (whole entry): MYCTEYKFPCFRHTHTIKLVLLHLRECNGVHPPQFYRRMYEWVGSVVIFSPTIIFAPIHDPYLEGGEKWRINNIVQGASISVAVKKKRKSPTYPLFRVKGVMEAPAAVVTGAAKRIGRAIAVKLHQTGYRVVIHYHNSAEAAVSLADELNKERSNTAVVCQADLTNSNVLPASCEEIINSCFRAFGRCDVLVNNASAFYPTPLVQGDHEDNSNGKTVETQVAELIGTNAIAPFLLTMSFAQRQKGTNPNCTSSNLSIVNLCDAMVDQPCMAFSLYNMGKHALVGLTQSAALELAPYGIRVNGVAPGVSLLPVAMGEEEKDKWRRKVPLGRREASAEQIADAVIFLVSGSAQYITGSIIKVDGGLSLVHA

[9] = molecular target: T3, Pteridine reductase 1 (Leishmania major) (UniProt Q01782); experiment: Inhibition of Leishmania major PTR1 at 50 uM using H2B as substrate in presence of NADPH by photometric analysis relative to control
T3 sequence (whole entry): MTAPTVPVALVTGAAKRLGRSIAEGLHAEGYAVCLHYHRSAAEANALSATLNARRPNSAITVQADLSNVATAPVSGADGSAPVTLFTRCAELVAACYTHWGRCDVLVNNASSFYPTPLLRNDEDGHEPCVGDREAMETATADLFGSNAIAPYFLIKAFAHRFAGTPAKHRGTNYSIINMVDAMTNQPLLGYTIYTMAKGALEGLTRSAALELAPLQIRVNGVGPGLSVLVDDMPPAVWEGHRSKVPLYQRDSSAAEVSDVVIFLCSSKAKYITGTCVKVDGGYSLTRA

[10] = Cytotoxicity against human A549 cells assessed as growth inhibition at 10 uM after 48 hrs by CellTiter-Glo assay relative to control; values are per cent of control; settings: A549 cells
[11] = Cytotoxicity against human WI38 cells assessed as growth inhibition at 10 uM after 48 hrs by CellTiter-Glo assay relative to control; values are per cent of control; settings: WI38 cells

| SMILES | inhibition at 0.5 h, 10 µM (CYP1A2) [%] | inhibition at 0.5 h, 10 µM (CYP2C9) [%] | inhibition at 0.5 h, 10 µM (CYP2C19) [%] | inhibition at 0.5 h, 10 µM (CYP2D6) [%] | inhibition at 0.5 h, 10 µM (CYP3A4) [%] | inhibition at 0.75 h, 10 µM (Aurora kinase B) [%] | inhibition [8] | inhibition [9] [%] | growth inhibition (GI) (Trypanosoma brucei [1]) | Activity (Trypanosoma brucei [2]) [%] | Activity (Trypanosoma brucei [3]) [%] | PF (Trypanosoma brucei [4]) | inhibition at 2 h, 10 µM (hERG (KCNH2)) [%] | cytotoxicity at 6 h, 10 µM [5] [%] | viability at 72 h, 100 µM [6] [%] | viability at 72 h, 50 µM [7] [%] | cell growth (% of control) at 48 h, 10 µM [10] [%] | cell growth (% of control) at 48 h, 10 µM [11] [%] | inhibition of growth at 50 µM (Leishmania infantum) [%] | inhibition of growth at 50 µM (Trypanosoma cruzi) [%] | further results |
| --- | --- | --- | --- | --- | --- | --- | --- | --- | --- | --- | --- | --- | --- | --- | --- | --- | --- | --- | --- | --- | --- |
| NC(=S)N/N=C/C(O)C(O)C(O)CO (stereo not given) | -13.2 | -19.7 | -35.1 | -54.5 | -27.9 | -7.51 | 1.7% | 4.38 | inactive | 0.5 | 16.17 | 0.65 | -11.1 | -1.92 | 67.6 | 146 | 129 | 95.7 |  |  | growth inhibition (GI) (Leishmania infantum): inactive; growth inhibition (GI) (Trypanosoma cruzi): inactive |
| COc1cc(/C=N/NC(N)=S)cc(OC)c1OC | 15.1 | -6.01 | -28.1 | -21 | -30.2 | -17.7 | 2.13% | 7.53 |  | 2.67 | 51.67 | 1.92 | -1.36 | 4.79 | 40.2 | 65.5 | 140 | 111 | 7.19 |  | inhibition of growth at 50 µM (Trypanosoma brucei [1]; Lister 427, 72 h, read-out: GI): 0.21%; growth inhibition (GI) (Trypanosoma cruzi): inactive |
| N/C(S)=N/N=C/c1ccc(Cl)c(Cl)c1 | 76.8 | 24.3 | -14.9 | 27.3 | -10.6 | -9.56 | inactive | 9.38 | inactive | 37.33 | 84 | 1.36 | -9.32 | 5.87 | 56.4 | 101 | 100 | 107 | 17.6 | 23.1 |  |

Second part, led by results:

| inhibition at 0.5 h, 10 µM (CYP1A2) [%] | inhibition at 0.5 h, 10 µM (CYP2C9) [%] | inhibition at 0.5 h, 10 µM (CYP2C19) [%] | inhibition at 0.5 h, 10 µM (CYP2D6) [%] | inhibition at 0.5 h, 10 µM (CYP3A4) [%] | inhibition at 0.75 h, 10 µM (Aurora kinase B) [%] | inhibition [8] | inhibition [9] [%] | SMILES | growth inhibition (GI) (Trypanosoma brucei [1]) | Activity (Trypanosoma brucei [2]) [%] | Activity (Trypanosoma brucei [3]) [%] | PF (Trypanosoma brucei [4]) | inhibition at 2 h, 10 µM (hERG (KCNH2)) [%] | cytotoxicity at 6 h, 10 µM [5] [%] | viability at 72 h, 100 µM [6] [%] | viability at 72 h, 50 µM [7] [%] | cell growth (% of control) at 48 h, 10 µM [10] [%] | cell growth (% of control) at 48 h, 10 µM [11] [%] | inhibition of growth at 50 µM (Leishmania infantum) [%] | inhibition of growth at 50 µM (Trypanosoma cruzi) [%] | further results |
| --- | --- | --- | --- | --- | --- | --- | --- | --- | --- | --- | --- | --- | --- | --- | --- | --- | --- | --- | --- | --- | --- |
| 11.5 | 7.46 | -20.7 | -13.1 | -4.06 | -14.2 | 10.2% | 2.62 | C/C(=N\NC(N)=S)c1ccc(N)cc1 | inactive | 4.67 | 75.17 | 2.6 | 6.38 | -5.04 | 95.2 | 113 | 141 | 83.1 | 9.54 | 51.8 |  |
| 11.6 | -3.66 | -38.4 | -16.9 | 8.17 | -9.68 | 3.76% | 7.99 | N/C(S)=N/N=C/c1ccc([N+](=O)[O-])cc1 | inactive | 8.17 | 36.33 | 1.12 | 4.43 | 0.08 | 75.6 | 85.6 | 128 | 122 | 19 | 40.1 |  |
